Published values gathered from unrelated publications.
Protocols differ between the studies behind these lines.
Target: Mitogen-activated protein kinase kinase kinase kinase 1 (MAP4K1, Homo sapiens, UniProt Q92918)

CCCCC(=O)Nc1ccc(-c2ccc3ncn(CCC)c(=O)c3c2)cn1  remaining binding (binding, competition with immobilised ligand; 0.5 µM): 100%
COc1ccc2oc(-c3ccc4nc(N)oc4c3)c/c(=N\c3ccccc3NC(=O)CCN)c2c1  remaining binding (binding; 1 µM): 109%
C=CC(=O)N1CCC[C@@H](n2nc(-c3ccc(Oc4ccccc4)cc3)c3c(N)ncnc32)C1  inhibition (enzyme activity, inhibitor; 1 µM): 10%
CN1CCN(C(=O)c2ccc(NC(=O)Nc3ccc(N(C)c4ccnc(Nc5ccc(CS(C)(=O)=O)cc5)n4)cc3)cc2)CC1  remaining binding (binding, competition with immobilised ligand; 1 µM): 2.6%
C#Cc1cc(-c2cc(Nc3nc(N[C@@H](C)c4ccc(F)cn4)ncc3Cl)n[nH]2)ccc1C=O  inhibition (enzyme activity, inhibitor; 0.2 µM): 47.8%
CC(C)S(=O)(=O)c1ccc2nccc(Nc3ccc4sc(C5CCCC5)nc4c3)c2c1  activity vs control (enzyme activity, inhibitor; 1 µM): 102%
CO[C@@H]1[C@H](N(C)C(=O)c2ccccc2)C[C@H]2O[C@]1(C)n1c3ccccc3c3c4c(c5c6ccccc6n2c5c31)C(=O)NC4  inhibition (enzyme activity, inhibitor; 1 µM): 80%
C[C@H]1CC[C@H](n2c3cnccc3c3cnc(Nc4ccc5c(n4)CCN(C(=O)CO)C5)nc32)CC1  remaining binding (binding, competition with immobilised ligand; 1 µM): 66%
